Results from different studies.
Protocols differ between the studies behind these lines.
DRD3: D(3) dopamine receptor (DRD3, Homo sapiens, UniProt P35462)
CASP3: Caspase-3 (CASP3, Homo sapiens, UniProt P42574)
SLC6A3: Sodium-dependent dopamine transporter (SLC6A3, Homo sapiens, UniProt Q01959)

O=C1CSC(=S)N1NC(=S)SSC(=S)NN1C(=O)CSC1=S
Ki (Tyrosine-protein phosphatase non-receptor type 22 (PTPN22, Homo sapiens, UniProt Q9Y2R2); enzyme activity; inhibitor; fluorescence): 1100 nM

CC1Cc2ccccc2N1C(=O)CCCN(C)[C@@H]1Cc2cccc3[nH]c(=O)n(c23)C1 (stereo partly shown)
Ki (DRD3; ligand displacement; radioligand; cell membranes): 3340 nM

O=C1c2ccccc2CCCN1CCCCN1CCN(c2ccccn2)CC1
Ki (DRD3; ligand displacement; radioligand): 3 nM

O=c1cc(-c2ccc(O)c(O)c2)oc2cc(O)cc(O)c12
Ki (CASP3; enzyme activity; inhibitor; fluorescence): 181000 nM

CCCC[C@H](NC(=O)[C@H](C)c1c(C)[nH]c2ccc(O)cc12)c1ncc(-c2cc3ccccc3nc2OC)[nH]1
Ki (Prostaglandin F2-alpha receptor (PTGFR, Homo sapiens, UniProt P43088); cell-free assay): 8980 nM

C=CCc1ccc(O)c(-c2ccc(O)c(CC=C)c2)c1
Ki (Peroxisome proliferator-activated receptor gamma (PPARG, Homo sapiens, UniProt P37231); ligand displacement; TR-FRET): 2000 nM

CCc1nc2cc(OCCCCN3CCC(c4cccc(Cl)c4Cl)CC3)ccc2s1
Ki (SLC6A3; ligand displacement; radioligand): 4000 nM

CC1Cc2ccccc2N1C(=O)NCCCCN(C)[C@@H]1Cc2cccc3[nH]c(=O)n(c23)C1 (mixture of isomers)
Ki (DRD3; ligand displacement; radioligand; cell membranes): 139 nM

O=c1c(O)c(-c2ccc(O)cc2)oc2cc(O)cc(O)c12
Ki (CASP3; enzyme activity; inhibitor; fluorescence): 194000 nM

Cc1nc2cc(OCCCCN3CCN(c4cccc(Cl)c4Cl)CC3)ccc2s1
Ki (SLC6A3; ligand displacement; radioligand): 690 nM

CN(CC[C@@H]1C[C@H]1CNC(=O)c1cc2ccccc2[nH]1)[C@@H]1Cc2cccc3[nH]c(=O)n(c23)C1
Ki (DRD3; ligand displacement; radioligand; cell membranes): 398 nM

O=C(O[C@@H]1Cc2c(O)cc(O[C@H]3O[C@H](CO)[C@@H](O)[C@H](O)[C@H]3O)cc2O[C@@H]1c1cc(O)c(O)c(O)c1)c1cc(O)c(O)c(O)c1
Ki (Maltase-glucoamylase (Homo sapiens, UniProt O43451); enzyme activity; inhibitor): 7880 nM

CCCN(CCCCNC(=O)c1cc2ccccc2[nH]1)[C@H]1CNc2ccccc2C1
Ki (DRD3; ligand displacement; radioligand; cell membranes): 1.34 nM

c1ccc(CCC2=NCCN2CCc2ccccc2)cc1
Ki (DRD3; ligand displacement; radioligand): > 10000 nM

CSC[C@H](NC(=O)C1=NO[C@@H]2OCC[C@H]12)C(=O)N[C@@H](CC(C)C)[C@@H](O)C[C@@H](C)C(=O)N[C@H](C(=O)NCC(C)C)C(C)C
Ki (Beta-secretase 2 (BACE2, Homo sapiens, UniProt Q9Y5Z0); enzyme activity; inhibitor): 46 nM

NS(=O)(=O)c1ccc(-n2nccc2-c2ccc(N3CCCCC3)cc2)cc1
Ki (Carbonic anhydrase 12 (CA12, Homo sapiens, UniProt O43570); enzyme activity; inhibitor; stopped-flow): 298 nM

CCCCN1CCC(COC(=O)c2ccc(N)c(OCF)c2)CC1
Ki (SLC6A3; cell-free assay; radioligand): > 10000 nM

CC(=O)N[C@@H](CCCCNC(=O)CSCCNC(=O)CCNC(=O)[C@H](O)C(C)(C)COP(=O)(O)OP(=O)(O)OC[C@H]1O[C@@H](n2cnc3c(N)ncnc32)[C@H](O)[C@@H]1OP(=O)(O)O)C(N)=O
Ki (Histone acetyltransferase type B catalytic subunit (Homo sapiens, UniProt O14929); enzyme activity; inhibitor; radiometric): 74800 nM

Oc1cccc(CCC2=NCCN2Cc2ccccc2)c1
Ki (DRD3; ligand displacement; radioligand): 1260 nM
